ChEMBL document CHEMBL2150988, “Preparation and optimization of new 4-(morpholin-4-yl)-(6-oxo-1,6-dihydropyrimidin-2-yl)amide derivatives as PI3Kβ inhibitors” (Bioorg Med Chem Lett, 2012)
In brackets after ≈: the same amount, converted by molar mass.

Tests used:
Cytochrome P450 3A4 = Cytochrome P450 3A4 (Homo sapiens, UniProt P08684); test: Inhibition of human recombinant CYP3A4; assay type: ADME
[1] = Drug metabolism in mouse liver microsomes after 20 mins; assay type: ADME, Microsome; details: read-out: Drug metabolism
How it was run: (§1)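 Liver microsomes (human or mouse) incubated with compound for 20 min; %lability reported as % of compound metabolized.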

[2] = Inhibition of Akt phosphorylation at S473 in PTEN deficient human PC3 cells; assay type: cell-based; details: PC-3
[3] = biological target: Phosphatidylinositol 4,5-bisphosphate 3-kinase catalytic subunit gamma isoform (Homo sapiens, UniProt P48736); test: Inhibition of PI3Kgamma
[4] = Apparent permeability across human Caco2/TC7 cells; assay type: ADME, cell-based; details: Caco-2
How it was run: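 Caco-2 TC7 clone monolayers; transport measured in both apical-to-basolateral and basolateral-to-apical directions, giving Papp (nm/s) and an efflux ratio.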

[5] = biological target: Serine/threonine-protein kinase mTOR (Homo sapiens, UniProt P42345); test: Inhibition of mTOR
[6] = Equilibrium solubility of the compound in phosphate buffer at pH 7.4 after 16 hrs by HPLC analysis; assay type: physicochemical
[7] = Drug metabolism in human liver microsomes after 20 mins; assay type: ADME, Microsome; details: read-out: Drug metabolism; how it was run: as §1
[8] = biological target: T1, Phosphatidylinositol 4,5-bisphosphate 3-kinase catalytic subunit delta isoform (Homo sapiens, UniProt O00329); test: Inhibition of PI3Kdelta
T1 sequence (O00329 whole entry): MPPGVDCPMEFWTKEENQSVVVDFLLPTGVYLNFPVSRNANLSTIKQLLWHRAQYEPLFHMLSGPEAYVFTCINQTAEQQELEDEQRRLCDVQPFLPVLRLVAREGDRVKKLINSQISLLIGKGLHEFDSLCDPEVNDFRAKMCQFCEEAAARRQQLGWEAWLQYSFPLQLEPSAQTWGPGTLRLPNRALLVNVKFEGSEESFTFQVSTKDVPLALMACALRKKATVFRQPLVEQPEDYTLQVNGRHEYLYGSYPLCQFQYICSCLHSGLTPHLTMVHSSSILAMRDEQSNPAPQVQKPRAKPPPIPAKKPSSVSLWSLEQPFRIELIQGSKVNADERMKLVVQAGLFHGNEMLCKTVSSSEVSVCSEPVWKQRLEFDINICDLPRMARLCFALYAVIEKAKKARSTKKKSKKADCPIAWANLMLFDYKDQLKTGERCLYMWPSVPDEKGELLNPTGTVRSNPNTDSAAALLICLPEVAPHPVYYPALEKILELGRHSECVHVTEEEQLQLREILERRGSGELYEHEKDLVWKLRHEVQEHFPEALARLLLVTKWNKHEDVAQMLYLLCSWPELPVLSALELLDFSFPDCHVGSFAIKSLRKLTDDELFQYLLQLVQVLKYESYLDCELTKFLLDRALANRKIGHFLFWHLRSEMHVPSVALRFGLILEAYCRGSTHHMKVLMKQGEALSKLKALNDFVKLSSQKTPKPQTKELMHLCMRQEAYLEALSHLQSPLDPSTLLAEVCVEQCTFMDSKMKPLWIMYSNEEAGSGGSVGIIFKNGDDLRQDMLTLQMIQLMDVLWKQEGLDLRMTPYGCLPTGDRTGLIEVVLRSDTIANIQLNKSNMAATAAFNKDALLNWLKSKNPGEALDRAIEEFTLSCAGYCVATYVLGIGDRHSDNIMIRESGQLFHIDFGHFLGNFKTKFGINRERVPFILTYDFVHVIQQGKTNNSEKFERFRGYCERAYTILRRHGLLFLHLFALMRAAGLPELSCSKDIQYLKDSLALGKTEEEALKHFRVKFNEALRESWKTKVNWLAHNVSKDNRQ

[9] = biological target: Phosphatidylinositol 4,5-bisphosphate 3-kinase catalytic subunit alpha isoform (Homo sapiens, UniProt P42336); test: Inhibition of PI3Kalpha
[10] = biological target: Phosphatidylinositol 4,5-bisphosphate 3-kinase catalytic subunit beta isoform (Homo sapiens, UniProt P42338); test: Inhibition of PI3Kbeta
[11] = Efflux ratio of permeability […] in human Caco2/TC7 cells; assay type: ADME, cell-based
How it was run: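 Caco-2 TC7 clone cells grown as a monolayer; compound transport measured in both directions, apical to basolateral (A–B) and basolateral to apical (B–A); apparent permeability (Papp) read out, and efflux ratio derived from the two directional measurements.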

Mus musculus [12] = test: Inhibition of Akt phosphorylation at S473 in PTEN deficient human PC3 cells xenografted SCID mouse tumor at 30 mg/kg, po administered as solution after 6 hrs; assay type: functional; details: PC-3, 6 h
[13] = Volume of distribution at steady state in SCID mouse at 3 mg/kg, iv; assay type: ADME, organism-based; set-up: dose 3 mg/kg, route intravenous; details: in vivo, read-out: Vdss
[14] = Drug uptake in PTEN deficient human PC3 cells xenografted SCID mouse tumor at 244 mg/kg, po administered as suspension after 1 hr; assay type: ADME, organism-based, Neoplasm, PC-3; set-up: dose 244 mg/kg, route oral; details: tumor (PC3 xenograft), read-out: Drug uptake
How it was run: (§2)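 SCID mice bearing PTEN-deficient PC3 prostate tumor xenografts given a single oral dose, either 30 mg/kg in solution or 244 mg/kg in suspension; drug levels in plasma and tumor measured at 1 and 6 h after dosing.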

Mus musculus [15] = test: Inhibition of Akt phosphorylation at T308 in PTEN deficient human PC3 cells xenografted SCID mouse tumor at 244 mg/kg, po administered as suspension after 6 hrs; assay type: functional; details: PC-3, 6 h
Mus musculus [16] = test: Hepatic clearance in SCID mouse at 3 mg/kg, iv; assay type: ADME, organism-based, Liver; set-up: dose 3 mg/kg, route intravenous; details: in vivo
Mus musculus [17] = test: Inhibition of Akt phosphorylation at T308 in PTEN deficient human PC3 cells xenografted SCID mouse tumor at 30 mg/kg, po administered as solution after 6 hrs; assay type: functional; details: PC-3, 6 h
[18] = Drug uptake in PTEN deficient human PC3 cells xenografted SCID mouse tumor at 30 mg/kg, po administered as solution after 6 hrs; assay type: ADME, organism-based, Neoplasm, PC-3; set-up: dose 30 mg/kg, route oral; details: tumor (PC3 xenograft), read-out: Drug uptake; how it was run: as §2
[19] = Plasma concentration in SCID mouse xenografted with PTEN deficient human PC3 cells at 244 mg/kg, po administered as suspension after 1 hr; assay type: ADME, organism-based, PC-3; set-up: dose 244 mg/kg, route oral; how it was run: as §2
[20] = Plasma concentration in SCID mouse xenografted with PTEN deficient human PC3 cells at 244 mg/kg, po administered as suspension after 6 hrs; assay type: ADME, organism-based, PC-3; set-up: dose 244 mg/kg, route oral; how it was run: as §2
[21] = Drug uptake in PTEN deficient human PC3 cells xenografted SCID mouse tumor at 244 mg/kg, po administered as suspension after 6 hrs; assay type: ADME, organism-based, Neoplasm, PC-3; set-up: dose 244 mg/kg, route oral; details: tumor (PC3 xenograft), read-out: Drug uptake; how it was run: as §2
[22] = Drug uptake in PTEN deficient human PC3 cells xenografted SCID mouse tumor at 30 mg/kg, po administered as solution after 1 hr; assay type: ADME, organism-based, Neoplasm, PC-3; set-up: dose 30 mg/kg, route oral; details: tumor (PC3 xenograft), read-out: Drug uptake; how it was run: as §2
[23] = Terminal elimination half life in SCID mouse at 10 mg/kg, po; assay type: ADME, organism-based; set-up: dose 10 mg/kg, route oral; details: in vivo, read-out: beta t1/2 (converted)
Mus musculus [24] = test: Inhibition of Akt phosphorylation at T308 in PTEN deficient human PC3 cells xenografted SCID mouse tumor at 30 mg/kg, po administered as solution after 1 hr; assay type: functional; details: PC-3, 1 h
[25] = Plasma concentration in SCID mouse xenografted with PTEN deficient human PC3 cells at 30 mg/kg, po administered as solution after 1 hr; assay type: ADME, organism-based, PC-3; set-up: dose 30 mg/kg, route oral; how it was run: as §2
Mus musculus [26] = test: Inhibition of Akt phosphorylation at S473 in PTEN deficient human PC3 cells xenografted SCID mouse tumor at 244 mg/kg, po administered as suspension after 6 hrs; assay type: functional; details: PC-3, 6 h
[27] = Oral bioavailability in SCID mouse at 10 mg/kg; assay type: ADME, organism-based; details: in vivo
Mus musculus [28] = test: Inhibition of Akt phosphorylation at S473 in PTEN deficient human PC3 cells xenografted SCID mouse tumor at 244 mg/kg, po administered as suspension after 1 hr; assay type: functional; details: PC-3, 1 h
Mus musculus [29] = test: Inhibition of Akt phosphorylation at T308 in PTEN deficient human PC3 cells xenografted SCID mouse tumor at 244 mg/kg, po administered as suspension after 1 hr; assay type: functional; details: PC-3, 1 h
Mus musculus [30] = test: Inhibition of Akt phosphorylation at S473 in PTEN deficient human PC3 cells xenografted SCID mouse tumor at 30 mg/kg, po administered as solution after 1 hr; assay type: functional; details: PC-3, 1 h
[31] = Plasma concentration in SCID mouse xenografted with PTEN deficient human PC3 cells at 30 mg/kg, po administered as solution after 6 hrs; assay type: ADME, organism-based, PC-3; set-up: dose 30 mg/kg, route oral; how it was run: as §2

Phosphatidylinositol 4,5-bisphosphate 3-kinase catalytic subunit alpha isoform, sequence (P42336 whole entry, canonical isoform): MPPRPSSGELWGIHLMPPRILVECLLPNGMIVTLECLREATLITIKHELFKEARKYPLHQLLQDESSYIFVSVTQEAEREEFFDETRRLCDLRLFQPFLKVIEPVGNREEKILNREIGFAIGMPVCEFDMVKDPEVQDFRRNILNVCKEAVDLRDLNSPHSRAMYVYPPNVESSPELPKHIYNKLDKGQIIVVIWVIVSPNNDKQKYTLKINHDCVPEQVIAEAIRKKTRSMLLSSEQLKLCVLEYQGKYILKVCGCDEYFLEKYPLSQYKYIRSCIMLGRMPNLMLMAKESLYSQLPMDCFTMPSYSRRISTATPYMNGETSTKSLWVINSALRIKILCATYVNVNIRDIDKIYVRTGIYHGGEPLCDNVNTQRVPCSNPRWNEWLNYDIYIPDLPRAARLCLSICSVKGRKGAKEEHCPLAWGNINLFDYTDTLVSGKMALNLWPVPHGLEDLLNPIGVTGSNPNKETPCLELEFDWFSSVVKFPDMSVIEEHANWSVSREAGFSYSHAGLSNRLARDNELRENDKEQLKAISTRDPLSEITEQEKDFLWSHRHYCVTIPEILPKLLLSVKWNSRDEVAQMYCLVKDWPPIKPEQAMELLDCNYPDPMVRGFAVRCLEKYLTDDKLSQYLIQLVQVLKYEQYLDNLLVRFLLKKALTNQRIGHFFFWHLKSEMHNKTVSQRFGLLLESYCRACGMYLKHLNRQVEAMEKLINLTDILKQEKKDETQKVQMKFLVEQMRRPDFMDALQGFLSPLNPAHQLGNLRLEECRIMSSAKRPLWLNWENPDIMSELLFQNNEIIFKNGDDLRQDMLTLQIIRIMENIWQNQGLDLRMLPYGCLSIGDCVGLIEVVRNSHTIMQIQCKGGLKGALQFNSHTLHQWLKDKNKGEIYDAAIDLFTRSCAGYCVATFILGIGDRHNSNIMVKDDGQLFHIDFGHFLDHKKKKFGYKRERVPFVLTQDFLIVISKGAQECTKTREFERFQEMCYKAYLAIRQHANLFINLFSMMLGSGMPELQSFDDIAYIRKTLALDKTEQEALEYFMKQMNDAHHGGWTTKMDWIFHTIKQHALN
Phosphatidylinositol 4,5-bisphosphate 3-kinase catalytic subunit beta isoform, sequence (P42338 whole entry, canonical isoform): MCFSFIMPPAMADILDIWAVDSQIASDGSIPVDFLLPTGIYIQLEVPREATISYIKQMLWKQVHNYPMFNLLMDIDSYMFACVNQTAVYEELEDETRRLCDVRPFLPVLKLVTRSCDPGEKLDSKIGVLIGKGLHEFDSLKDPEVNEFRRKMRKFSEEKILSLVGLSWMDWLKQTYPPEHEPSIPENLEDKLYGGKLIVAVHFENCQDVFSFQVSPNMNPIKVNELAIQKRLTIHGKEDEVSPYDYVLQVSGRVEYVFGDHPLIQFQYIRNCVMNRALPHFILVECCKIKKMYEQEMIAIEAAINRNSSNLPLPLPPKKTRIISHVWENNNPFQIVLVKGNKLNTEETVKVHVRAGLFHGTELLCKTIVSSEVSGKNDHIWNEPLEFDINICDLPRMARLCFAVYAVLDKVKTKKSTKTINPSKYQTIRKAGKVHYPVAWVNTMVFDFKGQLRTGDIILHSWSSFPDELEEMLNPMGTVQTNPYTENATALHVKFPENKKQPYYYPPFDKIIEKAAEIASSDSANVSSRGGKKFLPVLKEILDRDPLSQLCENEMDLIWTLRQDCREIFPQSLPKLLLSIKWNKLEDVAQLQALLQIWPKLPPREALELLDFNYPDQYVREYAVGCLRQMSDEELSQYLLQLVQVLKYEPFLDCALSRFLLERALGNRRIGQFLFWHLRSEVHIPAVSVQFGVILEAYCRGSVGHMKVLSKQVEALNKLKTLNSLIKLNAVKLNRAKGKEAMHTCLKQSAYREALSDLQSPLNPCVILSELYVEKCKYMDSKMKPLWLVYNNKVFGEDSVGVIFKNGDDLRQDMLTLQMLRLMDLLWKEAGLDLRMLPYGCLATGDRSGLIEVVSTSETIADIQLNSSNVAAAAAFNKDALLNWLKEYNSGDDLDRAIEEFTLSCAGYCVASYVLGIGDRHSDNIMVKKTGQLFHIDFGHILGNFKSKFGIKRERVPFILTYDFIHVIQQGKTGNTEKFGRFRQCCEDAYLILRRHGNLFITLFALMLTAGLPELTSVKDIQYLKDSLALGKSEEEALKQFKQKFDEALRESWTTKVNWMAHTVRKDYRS
Cytochrome P450 3A4, sequence (P08684 whole entry): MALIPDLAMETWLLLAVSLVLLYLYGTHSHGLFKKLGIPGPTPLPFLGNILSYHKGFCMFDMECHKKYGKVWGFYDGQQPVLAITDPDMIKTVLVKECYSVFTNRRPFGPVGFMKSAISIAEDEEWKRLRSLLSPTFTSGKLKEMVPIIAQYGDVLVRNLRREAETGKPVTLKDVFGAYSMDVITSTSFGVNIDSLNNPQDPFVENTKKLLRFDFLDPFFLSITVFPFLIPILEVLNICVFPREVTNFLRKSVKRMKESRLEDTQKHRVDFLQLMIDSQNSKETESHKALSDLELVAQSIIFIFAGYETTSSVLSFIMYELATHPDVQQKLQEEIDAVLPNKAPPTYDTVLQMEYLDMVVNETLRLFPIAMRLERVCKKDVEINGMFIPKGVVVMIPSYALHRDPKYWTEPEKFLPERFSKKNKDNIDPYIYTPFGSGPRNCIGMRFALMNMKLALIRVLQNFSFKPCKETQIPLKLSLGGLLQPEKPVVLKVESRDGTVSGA
Phosphatidylinositol 4,5-bisphosphate 3-kinase catalytic subunit gamma isoform, sequence (P48736 whole entry, canonical isoform): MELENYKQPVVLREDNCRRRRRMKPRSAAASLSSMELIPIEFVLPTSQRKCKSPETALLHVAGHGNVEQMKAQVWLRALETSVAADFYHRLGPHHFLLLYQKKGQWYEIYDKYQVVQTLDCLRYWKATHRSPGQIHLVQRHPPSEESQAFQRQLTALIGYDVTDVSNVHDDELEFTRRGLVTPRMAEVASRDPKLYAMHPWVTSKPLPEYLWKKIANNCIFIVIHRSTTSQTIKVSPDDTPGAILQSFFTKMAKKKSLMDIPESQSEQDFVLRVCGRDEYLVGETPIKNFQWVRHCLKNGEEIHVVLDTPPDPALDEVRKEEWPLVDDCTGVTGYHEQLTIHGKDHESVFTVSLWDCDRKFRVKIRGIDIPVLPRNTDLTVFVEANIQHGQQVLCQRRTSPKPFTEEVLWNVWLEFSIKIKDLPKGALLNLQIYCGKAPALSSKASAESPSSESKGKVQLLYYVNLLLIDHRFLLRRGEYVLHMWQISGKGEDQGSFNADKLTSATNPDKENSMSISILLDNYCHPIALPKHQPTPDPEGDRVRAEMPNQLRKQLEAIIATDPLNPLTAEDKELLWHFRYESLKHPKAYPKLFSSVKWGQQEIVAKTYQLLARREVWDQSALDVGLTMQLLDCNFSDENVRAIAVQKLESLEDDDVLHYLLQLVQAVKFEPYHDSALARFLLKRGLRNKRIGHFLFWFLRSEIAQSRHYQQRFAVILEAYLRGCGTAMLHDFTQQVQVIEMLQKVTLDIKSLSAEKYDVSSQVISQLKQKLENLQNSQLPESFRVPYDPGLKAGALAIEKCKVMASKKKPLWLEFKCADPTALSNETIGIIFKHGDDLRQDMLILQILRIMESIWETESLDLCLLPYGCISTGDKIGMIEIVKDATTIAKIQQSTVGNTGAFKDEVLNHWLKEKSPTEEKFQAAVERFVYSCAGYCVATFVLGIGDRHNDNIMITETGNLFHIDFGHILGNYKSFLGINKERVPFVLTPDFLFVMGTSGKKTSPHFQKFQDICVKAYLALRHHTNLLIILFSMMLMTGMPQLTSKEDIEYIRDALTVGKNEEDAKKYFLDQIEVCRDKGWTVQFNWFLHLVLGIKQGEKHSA

Compound	IC50 (Cytochrome P450 3A4) [nM]	metabolised at 20 min [1] [%]	IC50 [2] [nM]	IC50 [3] [nM]	Papp [4] [×10⁻⁶ cm/s]	solubility thermodynamic at 16 h [6] [µM]	metabolised at 20 min [7] [%]	IC50 [8] [nM]	IC50 [9] [nM]	IC50 [10] [nM]	Ratio [11]	other results
Cc1cc(NC(=O)Cc2nc(N3CCOCC3)cc(=O)[nH]2)ccc1F	> 40000	60	71	8010	0.6	3 (≈ 1.04 µg/mL)	91	63	831	6		
COc1cc(NC(=O)Cc2nc(N3CCOCC3)cc(=O)[nH]2)ccc1F	> 40000	28	98	> 10000	0.2	33 (≈ 12 µg/mL)	71	148	3460	3		
Cn1c(CC(=O)Nc2ccc(F)c(Cl)c2)nc(N2CCOCC2)cc1=O	> 40000	12	79	8280	6.6	5 (≈ 1.9 µg/mL)	44	2210	> 10000	42	4	inhibition in vivo at 30 mg/kg (Mus musculus [12]): 0%; Vd [13]: 1.3 L/kg; concentration at 1 h [14]: 6 µM; inhibition in vivo at 244 mg/kg (Mus musculus [15]): 0%; CLH (Mus musculus [16]): 26.7 mL/min/kg; inhibition in vivo at 30 mg/kg (Mus musculus [17]): 23%; concentration at 6 h [18]: 1 µM; concentration at 1 h [19]: 4.5 µM; concentration at 6 h [20]: 1.6 µM; concentration at 6 h [21]: 1.7 µM; concentration at 1 h [22]: 11 µM; half-life [23]: 1.4 h; inhibition in vivo at 30 mg/kg (Mus musculus [24]): 86%; concentration at 1 h [25]: 10 µM; inhibition in vivo at 244 mg/kg (Mus musculus [26]): 0%; bioavailability [27]: 52%; inhibition in vivo at 244 mg/kg (Mus musculus [28]): 73%; inhibition in vivo at 244 mg/kg (Mus musculus [29]): 63%; inhibition in vivo at 30 mg/kg (Mus musculus [30]): 91%; concentration at 6 h [31]: 0.4 µM

More lines, main results first:

IC50 (Cytochrome P450 3A4) [nM]	metabolised at 20 min [1] [%]	IC50 [2] [nM]	IC50 [3] [nM]	Papp [4] [×10⁻⁶ cm/s]	solubility thermodynamic at 16 h [6] [µM]	metabolised at 20 min [7] [%]	IC50 [8] [nM]	IC50 [9] [nM]	IC50 [10] [nM]	Ratio [11]	Compound	other results
> 40000	4	68	> 10000	0.5	73 (≈ 22.9 µg/mL)	44					O=C(Cc1nc(N2CCOCC2)cc(=O)[nH]1)Nc1ccccc1	IC50 [5]: > 10000 nM
> 40000	18	38	6610	0.8	5 (≈ 2.06 µg/mL)	42	297	4140	26		O=C(Cc1nc(N2CCOCC2)cc(=O)[nH]1)Nc1ccc(F)c(Br)c1	
> 40000	38	10	> 10000	1.4	6 (≈ 2.36 µg/mL)	75	189	1910	5	26	O=C(Cc1nc(N2CCOCC2)cc(=O)[nH]1)Nc1cccc(Br)c1	
